An excerpt weighted towards active compounds, which were near 3.3% of everything screened.
NRP1-CendR mod – modulators of CendR peptide binding to human neuropilin-1; O14786; FAM-RPARPAR peptide binding to NRP-1, fluorescence polarization; inhibition, % at 25 µM; 360,000 tested, 0.85% active;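 active = inhibition or corrected inhibition above about 18%, plus a signal ratio from 0.5 to 1.5, limit read from the data, passing the limit was not always enough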
Arrestin-AP2 inh – blocks beta-arrestin peptide binding to AP2 adaptin; FITC-arrestin peptide / GST-AP2 beads, flow cytometry; AP2 beta2 appendage carries R879A mutation; inhibition, % at 10 µM; 340,000 tested, 0.31% active; AID 504490;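 active = inhibition above a set limit, near 3 SD of compounds lacking own fluorescence, cut at about 54% in these data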
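Test system: GST-tagged AP2 beta2-adaptin appendage (R879A) on 4 µm glutathione beads; also added: fluorescein-tagged arrestin peptide at 50 nM final; timing: 12 min plus 1 h, RT; signal: flow cytometry, FL1 (488/535 nm); read-out: percent drop in bead-associated FITC signal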
m5-HT2A agonist – agonists of mouse serotonin 5-HT2A receptor (HTR2A); CHO-K1 mHTR2A beta-arrestin complementation, luminescence; percent of 30 µM serotonin response; activation, % at 7.6 µM; 360,000 tested, 0.66% active;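 active = activation above a run cutoff, the mean activation of all tested compounds plus 3 SD, cut at about 14% in these data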
Target sequence (P35363 whole entry, looked up): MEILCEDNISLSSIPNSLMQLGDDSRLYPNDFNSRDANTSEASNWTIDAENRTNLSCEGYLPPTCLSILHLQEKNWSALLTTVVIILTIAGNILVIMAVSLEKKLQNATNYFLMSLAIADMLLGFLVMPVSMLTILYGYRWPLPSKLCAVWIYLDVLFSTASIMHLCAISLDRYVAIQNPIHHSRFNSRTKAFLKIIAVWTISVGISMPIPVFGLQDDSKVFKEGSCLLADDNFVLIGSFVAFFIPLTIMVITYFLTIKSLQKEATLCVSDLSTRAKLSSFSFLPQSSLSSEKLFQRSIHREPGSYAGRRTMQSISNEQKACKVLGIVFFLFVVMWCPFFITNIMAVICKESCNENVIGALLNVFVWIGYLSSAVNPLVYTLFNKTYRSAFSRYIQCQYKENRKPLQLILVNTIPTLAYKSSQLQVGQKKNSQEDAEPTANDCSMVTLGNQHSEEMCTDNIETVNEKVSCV
PfM18AAP inh – PfM18AAP enzyme inhibition. recombinant PfM18AAP, H-Glu-NHMec fluorogenic cleavage. inhibition, % at 7.35 µM. 290,000 tested, 1.2% active. AID 1822;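 active = inhibition above the campaign mean inhibition over all tested compounds plus 3 SD, cut at about 28% in these data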
Lipid droplet – modulators of hepatic lipid droplet formation; AML12 mouse hepatocytes, oleate lipid droplets, BODIPY imaging; inhibition, % at 6.5 µM; 240,000 tested, 0.4% active;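 active = lipid droplet intensity inhibited by at least 50%, with more than 500 cells counted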
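Technique: fluorescence imaging, 20x objective, two fields per well / Assay system: AML12 hepatocytes (mouse) / Measure: % inhibition of lipid droplet signal / Doses: 6.5 µM single-point dosing / Incubation: overnight exposure / Reagent: 100 µM oleic acid challenge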
HGIII-sPLA2 inh – Inhibits HGIII-sPLA2 liposome hydrolysis, primary screen; Q9NZ20; QFRET BODIPY PC-A2 liposome hydrolysis, fluorescence; inhibition, % at 12.2 µM; 370,000 tested, 0.56% active;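 active = inhibition above mean plus 3 SD of compounds lying within the high and low control bounds, cut at about 19% in these data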
MOR ag counter – activates human mu opioid receptor in HTR2A counterscreen. shares compounds with m5-HT2A agonist. activation, % at 9.3 µM. U2OS OPRM1 beta-arrestin PathHunter, luminescence; DMSO 0%, DAMGO 9.3 µM 100%. 2,300 tested, 5.3% active;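 active = mean activation above the mean of DMSO-only wells plus 3 SD, cut at about 0.5% in these data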
HTR2A ag conf – mouse HTR2A agonism confirmed. shares compounds with m5-HT2A agonist. CHO-K1 PathHunter beta-arrestin recruitment, luminescence; DMSO 0%, 30 µM serotonin 100%. activation, % at 7.6 µM. 2,300 tested, 19% active;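 active = mean activation across triplicates above the hit threshold derived in the original primary screen, cut at about 15% in these data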
Large screens that a line does not name were inactive (follow-up assays come after a bar, where shown).

CCOC(=O)c1ccc(NC(=O)CCc2nnc3ccc(N4CCCC4)nn23)cc1	m5-HT2A agonist 24 | MOR ag counter inactive | HTR2A ag conf inactive
COC(=O)Cc1nnn2c1[C@@H](C)[C@@H](c1ccccc1Br)OC[C@H](C)C2	none (no result: NRP1-CendR mod, Arrestin-AP2 inh, m5-HT2A agonist, PfM18AAP inh, Lipid droplet)
O=C(N[C@@H]1CC[C@H]2SC[C@H](C(=O)O)N2C1=O)OCC1c2ccccc2-c2ccccc21	none (no result: NRP1-CendR mod, Arrestin-AP2 inh, m5-HT2A agonist, PfM18AAP inh, Lipid droplet)
O=C(NCc1ccccc1)[C@@H]1CCCN1C(=O)[C@H]1CCCN1C(=O)c1ccccc1F	none (no result: NRP1-CendR mod, Arrestin-AP2 inh, m5-HT2A agonist, PfM18AAP inh, Lipid droplet)
CCn1nc([N+](=O)[O-])c(C(C#N)c2nc3ccccc3n2C)c(Cl)c1=O (configuration not stated)	none
COc1cc(C(c2c(C)[nH][nH]c2=O)c2c(C)[nH][nH]c2=O)cc([N+](=O)[O-])c1O	none
CCOc1ccc(OCC(=O)N2CCC3(CC2)CC(=O)c2ccccc2O3)cc1	m5-HT2A agonist 19 (no result: PfM18AAP inh, Lipid droplet) | MOR ag counter inactive | HTR2A ag conf inactive
CC(C)CN1CCN(Cc2ccc(C#CC(C)(C)O)cc2)CC1CCO (configuration not stated)	none
O=S(=O)(NCCOc1ccccc1F)c1cccc(Br)c1	none (no result: PfM18AAP inh, Lipid droplet)
COC(=O)[C@]12C[C@H](CC(=O)NCc3ccc(C)o3)C(=O)N(Cc3ccc4c(c3)OCO4)C1=C[C@H](C(C)(C)C)O[C@@H]2C	none (no result: NRP1-CendR mod, Arrestin-AP2 inh, m5-HT2A agonist, PfM18AAP inh, Lipid droplet)
COc1ccc(CN2CCN(Cc3ccc(Br)cc3)CC2)c(OC)c1OC	none
Cc1ccc(CN2CCNC(=O)C2CC(=O)O)o1 (configuration not stated)	m5-HT2A agonist 21.4 | MOR ag counter inactive | HTR2A ag conf inactive
Cc1ccc(S(=O)(=O)N2CCN(C(=O)CSCc3ccc(C(C)C)cc3)CC2)cc1	m5-HT2A agonist 15.2 (no result: PfM18AAP inh, Lipid droplet) | MOR ag counter inactive | HTR2A ag conf inactive
CCOc1ccc(NC(=S)Nc2ccc(Br)cc2Cl)cc1	none
CCOc1ccc(NS(=O)(=O)c2ccc(C(=O)N3CCCC(C)C3)cc2)cc1 (configuration not stated)	none (no result: PfM18AAP inh, Lipid droplet)
CC1CCCN(C2(O)C(=O)Nc3ccc([N+](=O)[O-])cc32)C1 (configuration not stated)	m5-HT2A agonist 17.5 (no result: Lipid droplet) | MOR ag counter inactive | HTR2A ag conf inactive
COc1cc(OC)nc(NC(=O)CS(=O)(=O)c2ccccc2)n1	m5-HT2A agonist 16 | MOR ag counter inactive | HTR2A ag conf inactive
COc1cc(/C=C/C(=O)OCC(=O)NC(C)c2ccccc2)cc(OC)c1OC (configuration not stated)	m5-HT2A agonist 15 (no result: PfM18AAP inh, Lipid droplet) | MOR ag counter inactive | HTR2A ag conf inactive
CN1CCc2cccc3c2[C@H]1Cc1ccc(O)c(O)c1-3	m5-HT2A agonist 44.1, PfM18AAP inh 34.5 | MOR ag counter inactive | HTR2A ag conf 125.0
c1ccc(COc2cccc(-c3cc4nc(NCCc5ccncc5)ccn4n3)c2)cc1	none (no result: Arrestin-AP2 inh, PfM18AAP inh, Lipid droplet)
Cc1ccccc1-n1ncc(C(C)NS(=O)(=O)c2sccc2C)c1C (configuration not stated)	m5-HT2A agonist 15 | MOR ag counter inactive | HTR2A ag conf inactive
CCOC(=O)C1(Cc2cccc(Cl)c2)CCCN(C(=O)c2cc(C)n(C)n2)C1 (configuration not stated)	m5-HT2A agonist 16.7 | MOR ag counter inactive | HTR2A ag conf inactive
O=C(CCl)N(C1CCCC1)C1CCS(=O)(=O)C1 (configuration not stated)	none
CCC(CO)Nc1cccc2c1S(=O)(=O)N(Cc1cn(Cc3ccc(Cl)cc3)nn1)Cc1ccccc1O2 (configuration not stated)	none (no result: NRP1-CendR mod, Arrestin-AP2 inh, m5-HT2A agonist, PfM18AAP inh, Lipid droplet)
COc1ccc(NC(=O)Nc2ccc3c(c2)C(=O)N([C@H](C)CO)C[C@H](C)[C@@H](CN(C)S(=O)(=O)c2ccc(F)cc2)O3)cc1	m5-HT2A agonist 18 (no result: PfM18AAP inh, Lipid droplet) | MOR ag counter inactive | HTR2A ag conf inactive
CCC1Nc2ncnc(N3CCc4ccccc4C3)c2N(Cc2ccc(Br)cc2)C1=O (configuration not stated)	none (no result: Arrestin-AP2 inh, PfM18AAP inh, Lipid droplet, HGIII-sPLA2 inh)
COC(=O)c1cc2c(C)nn(C)c2s1	m5-HT2A agonist 23 | MOR ag counter inactive | HTR2A ag conf inactive
NC(=O)c1ccc(-c2ccc(Br)cc2)o1	none (no result: Lipid droplet)
S=C(Nc1ccc(I)cc1)OC1CCC12CCC(c1ccccc1)CC2 (configuration not stated)	none (no result: NRP1-CendR mod, Arrestin-AP2 inh, m5-HT2A agonist, PfM18AAP inh, Lipid droplet)
Cc1cc2c(cc1C)-c1nnnn1C(N1CCCC1)C(=O)N2 (configuration not stated)	none (no result: Arrestin-AP2 inh, PfM18AAP inh, Lipid droplet)
CN(CC(=O)Nc1ccc(F)cc1)C(=O)CN1C(=O)NC2(CCCC2)C1=O	m5-HT2A agonist 19.9 (no result: PfM18AAP inh, Lipid droplet) | MOR ag counter inactive | HTR2A ag conf inactive
O=C(NCc1ccc(F)cc1)C1CCCN(S(=O)(=O)c2ccc(Br)s2)C1 (configuration not stated)	none
CCN(C(=O)c1cc2c(=O)[nH]c3ccc(C)cc3c2s1)c1ccc(F)cc1	none
NC(=O)c1ccc(/C=N/O)[n+](Cc2ccccc2)c1	m5-HT2A agonist 16 | MOR ag counter inactive | HTR2A ag conf inactive
O=C(Nc1ccc(F)c([N+](=O)[O-])c1)c1ccc2c(c1)OCCO2	none
COCC(=O)N[C@H]1C[C@@H]2O[C@H](CO)CC[C@@H]2O[C@@H]1CCc1ccc(-c2ccccc2)cc1	none (no result: NRP1-CendR mod, Arrestin-AP2 inh, m5-HT2A agonist, PfM18AAP inh, Lipid droplet)
O=C(Cc1c(F)cccc1Cl)N1CCN(S(=O)(=O)c2cccc(F)c2)CC1	m5-HT2A agonist 14.4 (no result: PfM18AAP inh, Lipid droplet) | MOR ag counter inactive | HTR2A ag conf inactive
N/C(=N\O)c1ccccc1-n1cccc1	m5-HT2A agonist 15.0 (no result: Lipid droplet) | MOR ag counter inactive | HTR2A ag conf inactive
CCN(CC(=O)Nc1ccccc1C(F)(F)F)C(=O)CN1C(=O)NC2(CCCCC2)C1=O	m5-HT2A agonist 17.0 (no result: PfM18AAP inh, Lipid droplet) | MOR ag counter inactive | HTR2A ag conf inactive
COc1cc(C(C)=O)ccc1OCC(O)CN1CCN(c2ccccn2)CC1 (configuration not stated)	m5-HT2A agonist 23.3 | MOR ag counter inactive | HTR2A ag conf 85.9
CCCCn1c(N)c(N(CCOC)C(=O)c2cc3c(s2)CCC(C)C3)c(=O)[nH]c1=O (configuration not stated)	m5-HT2A agonist 14.9 (no result: PfM18AAP inh, Lipid droplet) | MOR ag counter inactive | HTR2A ag conf inactive
Cc1ccc2c(c1)CCCN2S(=O)(=O)c1cccc(C(=O)Nc2ccccc2C(=O)O)c1	m5-HT2A agonist 15 | MOR ag counter inactive | HTR2A ag conf inactive
CN(c1ccccc1C(=O)Nc1ccccc1C(=O)NCc1ccco1)S(C)(=O)=O	m5-HT2A agonist 14.4 | MOR ag counter inactive | HTR2A ag conf inactive
CCCC(=O)Nc1cccc(-c2nc3ccccc3c(=O)o2)c1	m5-HT2A agonist 15.0 | MOR ag counter inactive | HTR2A ag conf inactive
Cc1ccc(S(=O)(=O)NC(=O)NCc2ccccn2)cc1	m5-HT2A agonist 14 (no result: Lipid droplet) | MOR ag counter inactive | HTR2A ag conf inactive

From PubChem
